The text below walks through data of ChEMBL document CHEMBL4145471, “New 1,5 and 2,5-disubstituted tetrazoles-dependent activity towards surface barrier of Candida albicans” (Eur J Med Chem, 2018).

Test [1] relates to Candida albicans. The experiment in a line: Antifungal activity against Candida albicans ATCC 90028 at 8 ug/ml after 48 hrs relative to control. In kind it is functional. The essentials: (§1)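 Planktonic broth microdilution per M27-A3 in MOPS-buffered RPMI 1640 (pH 7.0), final inoculum 1.8×10^3 cells/mL, compounds 0.0313–16 µg/mL from 1600 µg/mL stocks in ethanol or DMSO. Incubated at 35°C without agitation; OD405 read at 18 and 48 h. % inhibition was derived from test, sterility (no inoculum) and solvent growth-control wells. Amphotericin B at 0.5 µg/mL served as the 100% control.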

Test [2] relates to Candida albicans. The experiment in a line: Antifungal activity against Candida albicans ATCC 90028 at 0.0625 ug/ml after 48 hrs relative to control. In kind it is functional. A digest of the protocol: as §1
Test [3] relates to Candida albicans. Briefly: Antifungal activity against Candida albicans ATCC 90028 at 0.0313 ug/ml after 18 hrs relative to control. In kind it is functional.
Test [4] deals with Candida albicans. The experiment in a line: Fungicidal activity against Candida albicans ATCC 90028 at 16 ug/ml after 48 hrs by M27-A3 microdilution method. In kind it is functional. The essentials: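 After 48 h at 35°C in M27-A3 microdilution plates (compound at 16 µg/mL), 50 µL aliquots from treated and solvent-control wells were diluted 10^4 in PBS and plated on drug-free Sabouraud dextrose agar, then incubated 48 h at 35°C. Reduction R = lg CFU/mL control − lg CFU/mL treated; R ≥ 3 defined as fungicidal.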

Test [5] has as its system Candida albicans. Briefly: Synergistic antifungal activity against Candida albicans ATCC 90028 at 40 ug/ml after 48 hrs in presence of 20 ug/ml fluconazol by checkerboard assay relative to control. In kind it is functional. A digest of the protocol:
(§2)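 Checkerboard in C. albicans ATCC 90028, inoculum prepared per CLSI M27-A3 in RPMI. Fluconazole serially diluted 80-1.25 µg/mL across the plate against the partner compound at 80-1.25 µg/mL final. Incubated 48 h at 35°C. Metabolic activity read by XTT reduction at 475 nm (660 nm reference), given as % of the untreated growth control.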

Test [6] has as its system Candida albicans. The experiment in a line: Synergistic antifungal activity against Candida albicans ATCC 90028 at 20 ug/ml after 48 hrs in presence of 2.5 ug/ml fluconazol by checkerboard assay relative to control. In kind it is functional. The essentials: (§3)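 Checkerboard microdilution (M27-A3) on C. albicans ATCC 90028 in RPMI 1640: fluconazole (80-1.25 µg/mL) crossed with tetrazole (80-1.25 µg/mL final), incubated at 35°C for 48 h. Growth by OD405 at 18 and 48 h, endpoint taken as 100% inhibition. FIC index = sum of the two agents' FICs; <1 synergism, >1 antagonism.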

In test [7] the test system is Candida albicans. The experiment in a line: Synergistic antifungal activity against Candida albicans ATCC 90028 at 20 ug/ml after 48 hrs in presence of 1.25 ug/ml fluconazol by checkerboard assay relative to control. In kind it is functional. A digest of the protocol: as §2
The subject of test [8] is Candida albicans. Briefly: Synergistic antifungal activity against Candida albicans ATCC 90028 at 2.5 ug/ml after 48 hrs in presence of 2.5 ug/ml fluconazol by checkerboard assay relative to control. In kind it is functional. The conditions noted are these: ATCC 90028, 48 h, read-out: GI. A digest of the protocol:
as §3

Test [9] relates to Candida albicans. The experiment in a line: Synergistic antifungal activity against Candida albicans ATCC 90028 at 2.5 ug/ml after 48 hrs in presence of 1.25 ug/ml fluconazol by checkerboard assay relative to control. In kind it is functional. A digest of the protocol:
as §3

In test [10] the test system is Candida albicans. Briefly: Synergistic antifungal activity against Candida albicans ATCC 90028 at 1.25 ug/ml after 48 hrs in presence of 80 ug/ml fluconazol by checkerboard assay relative to control. In kind it is functional. A digest of the protocol:
(§4)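 Checkerboard per M27-A3 against ATCC 90028: fluconazole at 80–1.25 µg/mL horizontally and partner compound at 80–1.25 µg/mL vertically, 100 µL yeast inoculum per well, 35°C for 48 h. After 48 h, metabolic activity was measured by XTT reduction at 475 nm (660 nm reference) relative to untreated growth control. FIC index is the sum of the FICs; <1 was defined as synergism and >1 as antagonism.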

Test [11] concerns Candida albicans. The experiment in a line: Synergistic antifungal activity against Candida albicans ATCC 90028 at 1.25 ug/ml after 48 hrs in presence of 5 ug/ml fluconazol by checkerboard assay relative to control. In kind it is functional. A digest of the protocol:
as §4

Test [12] has as its system Candida albicans. Briefly: Antifungal activity against Candida albicans ATCC 90028 assessed as inhibition of metabolic activity at 2.5 ug/ml after 48 hrs in presence of 40 ug/ml fluconazol by XTT assay relative to control. In kind it is functional. The conditions noted are these: values are per cent of control. A digest of the protocol: (§5)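 C. albicans ATCC 90028 in checkerboard: fluconazole serial dilutions (80-1.25 µg/mL) crossed with tetrazole (80-1.25 µg/mL final), M27-A3 inoculum in RPMI 1640, 35°C for 48 h. Metabolic activity measured by XTT reduction, read at 475 nm (660 nm reference). Activity expressed relative to untreated growth control absorbance.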

The test system of test [13] is Candida albicans. Briefly: Antifungal activity against Candida albicans ATCC 90028 assessed as inhibition of metabolic activity at 1.25 ug/ml after 48 hrs in presence of 2.5 ug/ml fluconazol by XTT assay relative to control. In kind it is functional. The conditions noted are these: values are per cent of control. A digest of the protocol: as §5
For test [14], the system named is Candida albicans. Briefly: Antifungal activity against Candida albicans ATCC 90028 assessed as metabolic activity at 80 ug/ml after 48 hrs in presence of 20 ug/ml fluconazol by XTT assay relative to control.
Test [15] has as its system Candida albicans. The experiment in a line: Antifungal activity against Candida albicans ATCC 90028 assessed as metabolic activity at 20 ug/ml after 48 hrs in presence of 80 ug/ml fluconazol by XTT assay relative to control. (Tetrazolium assays rely on reduction of a dye to a coloured formazan, in cell work by metabolically active cells.)
Test [16] has as its system Candida albicans. The experiment in a line: Antifungal activity against Candida albicans ATCC 90028 assessed as metabolic activity at 20 ug/ml after 48 hrs in presence of 40 ug/ml fluconazol by XTT assay relative to control.
Test [17] has as its system Candida albicans. Briefly: Antifungal activity against Candida albicans ATCC 90028 assessed as metabolic activity at 20 ug/ml after 48 hrs in presence of 20 ug/ml fluconazol by XTT assay relative to control. Particulars: ATCC 90028, 48 h.
For test [18], the system named is Candida albicans. Briefly: Antifungal activity against Candida albicans ATCC 90028 assessed as metabolic activity at 10 ug/ml after 48 hrs in presence of 80 ug/ml fluconazol by XTT assay relative to control.
The subject of test [19] is Candida albicans. The experiment in a line: Antifungal activity against Candida albicans ATCC 90028 assessed as metabolic activity at 20 ug/ml after 48 hrs in presence of 2.5 ug/ml fluconazol by XTT assay relative to control.

Consider `CCOC(=O)CCn1nnc(-c2ccccc2)n1`, for which the Activity was 98.86% in test [1], 99.12% in [2], 99.34% in test [3] and 0.33 log10CFU/ml in [4]. The “growth inhibition (GI)” value amounted to 99.54% in test [5]; 99.63% in [6]; 99.79% in test [7]; 99.79% in [9]; 99.51% in [10]; 98.99% in test [11]. The inhibition of growth at 2.5 µg/mL in [8] was determined as 99.8%. Besides, the values for the residual activity in [12] and in [13] were 92.82% and 75.73%, respectively. In addition, the Metabolic activity came to 73.11% in test [14]; 94.76% in test [15]; 99.65% in test [16]; 77.26% in [18]; 80.61% in test [19]. Further, the Metabolic activity at 20 µg/mL in test [17] came to 57.3%.

For `Cc1ccc(-c2nnn(CCCN3CCOCC3)n2)cc1`, the Activity is listed as 99.39% in test [1], 99.03% in test [2], 99.87% in test [3] and 0.56 log10CFU/ml in [4]. For the same compound, the “growth inhibition (GI)” value in test [5] is recorded as 99.55%; in [6], 99.31%; in test [7], 98.75%; in [9], 98.95%; in [10], 99.54%; in test [11], 99.86%. The inhibition of growth at 2.5 µg/mL in test [8] turned out to be 98.5%. Also, the residual activity in [12] and in test [13] was 100% each time. For the same compound, the Metabolic activity in [14] came out at 50.83%; in test [15], 69.42%; in test [16], 93.5%; in test [18], 89.3%; in [19], 71.88%. In addition, in [17], the Metabolic activity at 20 µg/mL turned out to be 61.7%.

Take `ClCCCn1nnnc1-c1ccccc1Cl`: the Activity is recorded as 99.06% in test [1], 99.34% in [2], 99.51% in test [3] and 0.18 log10CFU/ml in test [4]. The “growth inhibition (GI)” value was 99.53% in [5]; 99.25% in test [6]; 100% in test [7]; 100% in test [9]; 99.49% in [10]; 98.74% in test [11]. Besides, in test [8], the inhibition of growth at 2.5 µg/mL was 99.4%. The values for the residual activity in [12] and in test [13] were 97.62% and 71.55%, respectively. Further, the Metabolic activity in [14] amounted to 70.42%; in [15], 81.77%; in test [16], 82.92%; in [18] it was 80.34%; in [19], 81.5%. Besides, in test [17], the Metabolic activity at 20 µg/mL is 67.8%.

Usually residual activity stands for the share of the control activity or signal that is left under treatment.
